Data taken from ChEMBL document CHEMBL3085658, “Novel toll-like receptor 4 (TLR4) antagonists identified by structure- and ligand-based virtual screening” (Eur J Med Chem, 2013).
The source made the active and inactive calls. The calls are words filed in the database; no cut-off is given here.

Each molecule was assayed on PBMC (assay: Inhibition of TNFalpha secretion in human PBMC preincubated at 100 uM for 2 hrs before LPS challenge measured after 48 hrs by ELISA). Conditions: not given.
Type: functional
Method in brief: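 PBMCs were isolated from healthy volunteer blood and pre-incubated with compound for 2 h. They were then challenged with LPS for 48 h, with TAK-242 as positive control. Supernatant TNF-α was measured by ELISA, and significance was tested by unpaired t tests.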
`Cc1ccccc1Nc1nc(N)nc(CN2CCC[C@@H]2c2nc3ccccc3s2)n1` gave an inhibition at 100 µM of 80.8%. `COc1ccc(O)c(C(=O)c2cnc(/N=C(\N)Nc3ccc(F)cc3)nc2)c1` showed an inhibition at 100 µM of 87.4%. In the case of `CN(CC(=O)Nc1ccc(N2CCOCC2)cc1)Cc1nc2scc(-c3ccccc3)c2c(=O)[nH]1`, the inhibition at 100 µM is reported as 93.3%.

These molecules were tested against T1, Toll-like receptor 4 (Homo sapiens, UniProt O00206) (assay: Binding affinity to human recombinant TLR4 at 20 uM by SPR method). Conditions: not given.
T1 sequence (O00206 whole entry): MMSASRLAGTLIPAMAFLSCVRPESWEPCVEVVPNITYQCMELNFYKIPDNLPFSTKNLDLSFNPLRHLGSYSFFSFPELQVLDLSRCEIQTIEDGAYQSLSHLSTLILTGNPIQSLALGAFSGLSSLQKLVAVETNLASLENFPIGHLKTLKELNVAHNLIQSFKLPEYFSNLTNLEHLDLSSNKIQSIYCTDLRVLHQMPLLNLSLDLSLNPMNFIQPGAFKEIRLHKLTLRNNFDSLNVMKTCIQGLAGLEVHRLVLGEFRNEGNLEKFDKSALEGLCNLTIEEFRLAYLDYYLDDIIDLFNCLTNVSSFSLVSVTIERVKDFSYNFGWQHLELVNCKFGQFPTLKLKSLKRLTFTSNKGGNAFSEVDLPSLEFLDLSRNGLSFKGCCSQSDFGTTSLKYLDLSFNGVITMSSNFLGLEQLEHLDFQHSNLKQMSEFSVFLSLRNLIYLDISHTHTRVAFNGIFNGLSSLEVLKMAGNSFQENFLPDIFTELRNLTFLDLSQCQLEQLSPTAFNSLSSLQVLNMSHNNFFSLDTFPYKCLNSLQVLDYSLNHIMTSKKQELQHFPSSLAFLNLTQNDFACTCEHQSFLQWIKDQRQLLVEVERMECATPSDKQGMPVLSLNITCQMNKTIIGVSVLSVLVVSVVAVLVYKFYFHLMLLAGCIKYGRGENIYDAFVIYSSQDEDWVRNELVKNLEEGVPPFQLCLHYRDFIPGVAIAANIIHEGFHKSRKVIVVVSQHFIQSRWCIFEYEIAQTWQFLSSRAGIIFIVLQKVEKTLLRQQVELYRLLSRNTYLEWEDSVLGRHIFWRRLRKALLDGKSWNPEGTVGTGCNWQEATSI
Method in brief: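 Recombinant human TLR4 was amine-coupled to a CM5 chip at about 8000 RU, with a reference flow cell. Runs were at 25 °C in PBS pH 7.4 plus 2% DMSO running buffer. Compounds were injected at 20 and 200 µM for 1 min, and dissociation was monitored for 30 s. Responses were compared against buffer injection, with no regeneration.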
For `COc1ccc(O)c(C(=O)c2cnc(/N=C(\N)Nc3ccc(F)cc3)nc2)c1`, the Activity was “Active”.

These molecules were tested against T1, Toll-like receptor 4 (assay: Antagonist activity at human TLR4 expressed in LPS-stimulated HEK293 cells co-expressing MDM2 and CD14 after 2 hrs by SEAP assay). Conditions: in the assay text read “MD-2” for “MDM2”.
Type: cell-based
Method in brief: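 HEK-Blue hTLR4 cells (HEK293 co-transfected with human TLR4, MD-2, CD14 and an inducible SEAP reporter) were cultured per provider instructions. They were pre-incubated with compound at various concentrations for 2 h at 37 C, then challenged with LPS for 20 h. Supernatant SEAP was read colorimetrically, and IC50 was calculated from the decrease in absorbance.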
`Cc1ccccc1Nc1nc(N)nc(CN2CCC[C@@H]2c2nc3ccccc3s2)n1` gave an IC50 of 64.1 µM. For `COc1ccc(O)c(C(=O)c2cnc(/N=C(\N)Nc3ccc(F)cc3)nc2)c1`, the IC50 was 16.6 µM. In the case of `CN(CC(=O)Nc1ccc(N2CCOCC2)cc1)Cc1nc2scc(-c3ccccc3)c2c(=O)[nH]1`, the IC50 is reported as 168 µM.

What follows are molecules tested against T1, Toll-like receptor 4 (assay: Binding affinity to human recombinant TLR4 at >320 uM by SPR method). Conditions: not given.
Method in brief: (§1)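 Recombinant human TLR4 was amine-coupled to a CM5 chip at about 8000 RU. Titration was run at 25 °C in PBS pH 7.4 with 2% DMSO, at 0, 5, 10, 20, 40, 80 (repeated at the end), 160 and 320 µM. Each injection lasted 1 min and dissociation was followed for 30 s. The response at the end of association was plotted against concentration.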
`COc1ccc(O)c(C(=O)c2cnc(/N=C(\N)Nc3ccc(F)cc3)nc2)c1` was tested, and the Activity was “inactive”.

Each molecule was assayed against T1, Toll-like receptor 4 (assay: Antagonist activity at human TLR4 expressed in LPS-stimulated HEK293 cells co-expressing MD-2 and CD14 after 2 hrs by SEAP assay). Conditions: not given.
For `O=c1[nH]c(CN2CCC[C@@H]2c2ccc3c(c2)OCCCO3)nc2scc(-c3ccccc3)c12`, the IC50 was “ND(Insoluble)”. `C[C@H](SCc1nc2scc(-c3ccccc3)c2c(=O)[nH]1)C(=O)NCc1nc2ccccc2[nH]1` was tested, and the IC50 was “ND(Insoluble)”. In the case of `Cc1nn(Cc2ccccc2Cl)c(C)c1CN(C)C(=O)/C=C/c1cccs1`, the IC50 is reported as “Not Active”. `O=C(CSCC(=O)Nc1ccccc1)NNC(=O)Nc1ccc(Cl)cc1` was tested, and the IC50 was “ND(Insoluble)”. For `O=C(NCCNC(=O)c1cc2ccccc2[nH]1)C(=O)NCc1ccc2c(c1)OCO2`, the IC50 was “Not Active”. `Cc1ccc(Cn2cc(C(=O)NNC(=O)Nc3ccc4c(c3)OCO4)ccc2=O)cc1` was tested, and the IC50 was “ND(Insoluble)”. For `CCN(CC(=O)Nc1ccc2c(c1)OCCO2)Cc1nc2scc(-c3ccc(C)s3)c2c(=O)[nH]1`, the IC50 was “ND(Insoluble)”. In the case of `O=C(CSc1nnc(-c2ccc3c(c2)OCCO3)c(O)n1)Nc1ccc(F)cc1`, the IC50 is reported as “ND(Insoluble)”. `COc1ccccc1CNC(=O)c1ccccc1NS(=O)(=O)c1ccc2[nH]c(=O)[nH]c2c1` was tested, and the IC50 was “ND(Insoluble)”. With `Cc1cccc(NC(=O)CNC(=O)CCc2nc(O)c3c4c(sc3n2)CCCC4)c1C` the IC50 was “ND(Insoluble)”. In the case of `N=C(NC1=N[C@@H](CC(=O)Nc2ccc(Cl)cc2)C(O)=N1)Nc1ccccc1`, the IC50 is reported as “Not Active”. In the case of `O=C(CSCC(=O)Nc1ccccc1)NNC(=O)Nc1ccccc1`, the IC50 is reported as “ND(Insoluble)”. With `COc1ccc(OC[C@H](O)CN2CCc3ccccc3C2)cc1` the IC50 was “ND(Insoluble)”. In the case of `COc1ccc(NC(=O)CN(C)C(=O)c2cc(-c3ccc(C)s3)[nH]n2)cc1`, the IC50 is reported as “ND(Insoluble)”. For `Cc1nn(Cc2ccccc2Cl)c(C)c1CN(C)C(=O)/C=C/c1ccc2c(c1)OCO2`, the IC50 was “Not Active”. `CCN1CCN(CCNC(=O)[C@H](C)C2CCN(C(=O)c3cc4cc(Cl)ccc4[nH]3)CC2)CC1` was tested, and the IC50 was “ND(Insoluble)”. With `C[C@H](Sc1nc2scc(-c3cccs3)c2c(=O)[nH]1)C(=O)NC(=O)NC1CCCCC1` the IC50 was “ND(Insoluble)”. With `CC(C)c1ccc(NC(=O)CCc2csc(NC(=O)c3ccc[nH]c3=O)n2)cc1` the IC50 was “ND(Insoluble)”. For `COc1cccc(NC(=O)/C=C(\C)NNC(=O)c2ccc(-c3ccccc3)cc2)c1`, the IC50 was “ND(Insoluble)”. With `CN(CC(=O)Nc1ccc(Cl)c(Cl)c1)Cc1nc2scc(-c3ccc(F)cc3)c2c(=O)[nH]1` the IC50 was “ND(Insoluble)”. For `COC(=O)c1ccc(/C=N/NC(=O)c2cc(-c3cccc([N+](=O)[O-])c3)[nH]n2)cc1`, the IC50 was “ND(Insoluble)”. For `C[C@@H](SCc1nc2scc(-c3ccccc3)c2c(=O)[nH]1)C(=O)Nc1ccc2c(c1)OCO2`, the IC50 was “Not Active”. For `Cc1nn(Cc2ccccc2Cl)c(C)c1CN(C)CCn1nc2ccccn2c1=O`, the IC50 was “Not Active”. `O=C(CCc1nc(O)c2c3c(sc2n1)CCCC3)NCC(=O)Nc1ccccc1Br` was tested, and the IC50 was “ND(Insoluble)”. For `Cc1nn(-c2ccccc2)c(C)c1CN(C)C[C@@H](O)Cn1cccn1`, the IC50 was “Not Active”. With `N#Cc1ccc(OC[C@H](O)CNCc2nc3ccccc3s2)cc1` the IC50 was “Not Active”. With `CN(Cc1nc2ccccc2s1)C[C@@H](O)COc1ccc(F)cc1` the IC50 was “Not Active”. `O=C(NCCNc1ccc(Nc2ccccn2)nn1)Nc1ccccc1F` was tested, and the IC50 was “Not Active”. `CC(C)(C)[C@@H]1CCc2c(sc3nc(CCC(=O)N4CCN(c5ccccn5)CC4)[nH]c(=O)c23)C1` was tested, and the IC50 was “ND(Insoluble)”. With `CC(C)(C)[C@H]1CCc2c(sc3nc(CCC(=O)NCc4ccc5c(c4)OCO5)[nH]c(=O)c23)C1` the IC50 was “ND(Insoluble)”. In the case of `N/C(=N\C(=O)c1ccc(-c2ccccc2)cc1)Nc1nc2ccccc2o1`, the IC50 is reported as “ND(Insoluble)”. `Cc1ncc(CN(C)C[C@@H](O)COc2ccc(F)cc2)s1` was tested, and the IC50 was “ND(Insoluble)”. `Nc1nc(CSc2nnc(Cc3ccccc3F)n2N)nc(Nc2ccc(Cl)cc2)n1` was tested, and the IC50 was “Not Active”. In the case of `O=C(CSc1nnc(-c2ccc3c(c2)OCCO3)c(O)n1)Nc1ccc(F)c(F)c1`, the IC50 is reported as “ND(Insoluble)”. With `CN(CC(=O)Nc1cccc(F)c1)Cc1nc2scc(-c3ccc(F)cc3)c2c(=O)[nH]1` the IC50 was “ND(Insoluble)”. `Cc1ccc(C(=O)Nc2c(N)nc(SCC(=O)NCc3ccc4c(c3)OCO4)[nH]c2=O)cc1` was tested, and the IC50 was “ND(Insoluble)”. With `O=C(CCc1nc2sc3c(c2c(=O)[nH]1)CCCC3)NCc1nc2ccccc2[nH]1` the IC50 was “ND(Insoluble)”. `COc1ccc(NC(=N)Nc2nc(C)c(Cc3ccccc3)c(O)n2)cc1` was tested, and the IC50 was “ND(Insoluble)”.

The molecules below were run on HEK293 (assay: Cytotoxicity against HEK293 cells after 24 hrs by flow cytometry). Conditions: human, hek293, 24 h.
Type: cell-based
Method in brief: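 HEK293 cells were cultured for 24 h with compound at 100 or 200 µM, with DMSO as control. Cells were then harvested and stained with propidium iodide to count dead cells. Solubility in RPMI 1640 was first checked by light microscopy for precipitation.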
For `O=C(CN1CCC[C@H]1c1nc2ccccc2s1)c1c[nH]c(C(=O)N2CCCC2)c1`, the Activity was “Toxic”. For `Cc1cc([C@@H]2CCCN2C[C@H](O)COc2ccc(Cl)cc2)on1`, the Activity was “Toxic”. In the case of `Cc1ccccc1NC(=O)NCCNc1ccc(Nc2ccccn2)nn1`, the Activity is reported as “Toxic”. With `COc1ccc(OC[C@H](O)CN(C)C(=O)c2ccc(Cl)cc2)cc1` the Activity was “Toxic”.

These molecules were tested against T1, Toll-like receptor 4 (assay: Binding affinity to human recombinant TLR4 up to 320 uM by SPR method). Conditions: not given.
Method in brief: as §1
For `COc1ccc(O)c(C(=O)c2cnc(/N=C(\N)Nc3ccc(F)cc3)nc2)c1`, the Activity was “Active”.
